Measured values as given in PMC2749063 (Current eye research, 2009).
“Also recorded” adds a separate entry of the source. Like-named read-outs stand apart in the source and are kept apart here. Ends that are not written are not given here.

Columns and labels:
Ad3 = assay: Direct viral time kill assay, Ad3; format: cell-based, adenovirus; conditions: Ad3, 500 μg/ml peptide, 4 hours; ANOVA p = 0.008
Method in brief: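 Ad3 reference strain grown in A549 cells. Peptide stock in sterile water, diluted in tryptone-saline (pH 5.5). Final mix: 500 μg/ml peptide with ~10⁴ PFU/ml virus, or tryptone-saline control, at 37°C. At 1 and 4 h, aliquots diluted in ice-cold medium with 10% FBS, then plated on A549 monolayers (37°C, 5% CO₂). After 8-9 days, gentian violet-stained plaques counted as PFU/ml. Log₁₀ titers by ANOVA/Fisher; 7 repeats.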

bacteria = conditions: cited from earlier work
Ad5 [1] = assay: TOTO-1 assay, Ad5 capsid integrity; design: species or system adenovirus; conditions: 5 hours at 37°C; for TOTO-1 fluorescence / Ad5 capsid integrity (in words): Ad5, peptide 10-500 μg/ml
Ad5 [2] = assay: Direct viral time kill assay, Ad5; format: cell-based, adenovirus; conditions: Ad5, 500 μg/ml peptide; for inhibition of Ad5 vs tryptone-saline control (in words): 4 hours, ANOVA p < 0.001
Method in brief: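 Ad5 clinical isolate grown in A549 cells. Peptide stock in sterile water, diluted in tryptone-saline (pH 5.5); mixed with virus to 500 μg/ml final, ~10⁴ PFU/ml; 37°C water bath. Aliquot at 1 h quenched in ice-cold medium with 10% FBS, diluted, plated on A549 monolayers (37°C, 5% CO₂). Gentian violet stain at 7 days, plaques counted, titer as PFU/ml; 7 repeats; log₁₀ ANOVA, Fisher comparisons.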

Ad5 [3] = assay: Increasing Concentration Direct Inhibition Assay, Ad5; format: cell-based, adenovirus
HSV-1 [4] = assay: Increasing Concentration Direct Inhibition Assay, HSV-1; format: cell-based, herpes simplex virus type 1
Method in brief: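 HSV-1 McKrae strain, grown in Vero cells. Virus incubated with test compound at a range of concentrations in tryptone-saline. Titers were determined by plaque assay. Each concentration has its own tryptone-saline control. Log reduction is the mean titer difference between treated virus and that control.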

HSV-1 [5] = assay: TOTO-1 assay, HSV-1 envelope/capsid integrity; design: species or system herpes simplex virus type 1; conditions: 5 hours at 37°C
Method in brief: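 HSV-1 McKrae grown in Vero cells. Test compound (2-500 μg/ml) incubated with or without virus (~5 × 10⁴ PFU/ml), 5 h, 37°C. Mixture added to 120 nM TOTO-1 in tryptone-saline pH 8.0; fluorescence read at 485/20 nm excitation, 516/20 nm emission. Signal = raw minus peptide- and virus-derived fluorescence; adenovirus DNA standards. Run in duplicate; repeated at least twice on different days.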

Asn-Gln-------------Gly-Arg-His-Phe-Cys-Gly-Gly-Ala-Leu-Ile-His-Ala-Arg-Phe-Val-Met-Thr-Ala-Ala-Ser-Ser-Phe-Gln [Peptide C]
inhibition of Ad3 vs tryptone-saline control (in words) (Ad3): statistically-significant reduction in viral titers

Asn-Gln-------------Gly-Arg-His-Phe-Ser-Gly-Gly-Ala-Leu-Ile-His-Ala-Arg-Phe-Val-Met-Thr-Ala-Ala-Ser-Ser-Phe-Gln [Peptide D]
inhibition of Ad3 vs tryptone-saline control (in words) (Ad3): statistically-significant reduction in viral titers | antibacterial activity (in words) (bacteria; ref Previous studies): inactive

IQSPAGQSRCGGFLVREDFVLTAAHCWG (cysteine pairing not given here) [Cathepsin G20-47 peptide, reference compound]
TOTO-1 fluorescence / Ad5 capsid integrity (in words) (Ad5 [1]): minimal fluorescence; also recorded: no disruptive effect on Ad5 capsid integrity | antibacterial activity (in words) (bacteria): negligible antibacterial activity

NQGRHFCGGALIHARFVMTAASCFQ (cysteine pairing not given here) [Peptide A]
inhibition of Ad3 vs tryptone-saline control (in words) (Ad3): statistically-significant reduction in viral titers | inhibition of Ad5 at 1 hour (in words) (Ad5 [2]; 1 hour incubation, data not shown): significantly inhibited | inhibition of Ad5 vs tryptone-saline control (in words) (Ad5 [2]): significantly greater inhibitory activity than the tryptone-saline control | initial inhibitory concentration (Ad5 [3]; Ad5, 4 hours incubation): 50 µg/mL | inhibitory effect (log reduction of viral titers) above 100 μg/ml (Ad5 [3]; Ad5, peptide above 100 μg/ml (up to 750 μg/ml), 4 hours incubation): ~2 log reductions | initial inhibitory concentration (HSV-1 [4]; HSV-1, 4 hours incubation): 50 µg/mL | inhibitory effect (log reduction of viral titers) above 100 μg/ml (HSV-1 [4]; HSV-1, peptide above 100 μg/ml (up to 750 μg/ml), 4 hours incubation): ~2 log reductions | increase in TOTO-1 fluorescence (Ad5 [1]; Ad5, peptide 500 μg/ml, 120 nM TOTO-1): 65-85% | TOTO-1 fluorescence / Ad5 capsid integrity (in words) (Ad5 [1]): dose-dependent increase in TOTO-1 fluorescence | TOTO-1 fluorescence with HSV-1 between 10 and 100 μg/ml (in words) (HSV-1 [5]; HSV-1, peptide 10 to 100 μg/ml): no increase in fluorescence | TOTO-1 fluorescence with HSV-1 from 100 to 500 μg/ml (in words) (HSV-1 [5]; HSV-1, peptide 100 to 500 μg/ml): increasing fluorescence

NQGRHFSGGALIHARFVMTAASCFQ [Peptide B]
inhibition of Ad3 vs tryptone-saline control (in words) (Ad3): statistically-significant reduction in viral titers | inhibition of Ad5 vs tryptone-saline control (in words) (Ad5 [2]): significantly greater inhibitory activity than the tryptone-saline control
